ChEMBL document CHEMBL1629686, “Substrate selectivity and a novel role in inhibitor discrimination by residue 237 in the KPC-2 beta-lactamase” (Antimicrob Agents Chemother, 2010)
Converted amounts (≈) assume the structure as drawn.

Columns and labels:
[1] = test system: Escherichia coli; experiment: Antimicrobial activity against Escherichia coli DH10B harboring beta-lactamase KPC-2 T237N mutant by agar dilution method in presence of beta-lactamase inhibitor Sulbactam; type: functional; conditions: K-12 DH10B
How it was run: (§1)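 LB agar dilution MICs by CLSI criteria, applied with a Steers replicator. […] Hosts were E. coli DH10B carrying pBC SK(+) with wild-type blaKPC-2 or a position 237 variant.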

[2] = test system: Escherichia coli; experiment: Antimicrobial activity against Escherichia coli DH10B harboring beta-lactamase KPC-2 T237W mutant by agar dilution method in presence of beta-lactamase inhibitor clavulanic acid; type: functional; conditions: K-12 DH10B
How it was run: (§2)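 LB agar dilution MICs per CLSI criteria, inoculated with a Steers replicator. […] Strains: E. coli DH10B alone, DH10B carrying empty pBC SK(+), or DH10B carrying pBC SK(+)-blaKPC-2 position 237 variants made by site-saturation mutagenesis and confirmed by sequencing. Plasmid selection used 20 mg/liter chloramphenicol.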

[3] = test system: Escherichia coli; experiment: Antimicrobial activity against Escherichia coli DH10B harboring plasmid pBC SK(+) carrying wild type beta-lactamase KPC-2 by agar dilution method in presence of beta-lactamase inhibitor Sulbactam; type: functional; conditions: K-12 DH10B; how it was run: as §1
[4] = test system: Escherichia coli; experiment: Antimicrobial activity against Escherichia coli DH10B harboring beta-lactamase KPC-2 T237D mutant by agar dilution method in presence of beta-lactamase inhibitor Sulbactam; type: functional; conditions: K-12 DH10B; how it was run: as §1
[5] = test system: Escherichia coli; experiment: Antimicrobial activity against Escherichia coli DH10B harboring beta-lactamase KPC-2 T237I mutant by agar dilution method in presence of beta-lactamase inhibitor clavulanic acid; type: functional; conditions: K-12 DH10B; how it was run: as §1
[6] = test system: Escherichia coli; experiment: Antimicrobial activity against Escherichia coli DH10B harboring beta-lactamase KPC-2 T237K mutant by agar dilution method in presence of beta-lactamase inhibitor Sulbactam; type: functional; conditions: K-12 DH10B; how it was run: as §1
[7] = test system: Escherichia coli; experiment: Antimicrobial activity against Escherichia coli DH10B by agar dilution method in presence of beta-lactamase inhibitor Sulbactam; type: functional; conditions: K-12 DH10B; how it was run: as §2
[8] = test system: Escherichia coli; experiment: Antimicrobial activity against Escherichia coli DH10B harboring beta-lactamase KPC-2 T237W mutant by agar dilution method in presence of beta-lactamase inhibitor Sulbactam; type: functional; conditions: K-12 DH10B; how it was run: as §1
[9] = test system: Escherichia coli; experiment: Antimicrobial activity against Escherichia coli DH10B harboring beta-lactamase KPC-2 T237L mutant by agar dilution method in presence of beta-lactamase inhibitor clavulanic acid; type: functional; conditions: K-12 DH10B; how it was run: as §1
[10] = test system: Escherichia coli; experiment: Antimicrobial activity against Escherichia coli DH10B harboring beta-lactamase KPC-2 T237P mutant by agar dilution method in presence of beta-lactamase inhibitor Sulbactam; type: functional; conditions: K-12 DH10B; how it was run: as §2
[11] = test system: Escherichia coli; experiment: Antimicrobial activity against Escherichia coli DH10B harboring beta-lactamase KPC-2 T237Y mutant by agar dilution method in presence of beta-lactamase inhibitor Sulbactam; type: functional; conditions: K-12 DH10B; how it was run: as §1
[12] = test system: Escherichia coli; experiment: Antimicrobial activity against Escherichia coli DH10B harboring beta-lactamase KPC-2 T237N mutant by agar dilution method in presence of beta-lactamase inhibitor clavulanic acid; type: functional; conditions: K-12 DH10B; how it was run: as §1
[13] = test system: Klebsiella pneumoniae; experiment: microbe, parasite or virus in culture; conditions: 1534
[14] = test system: Escherichia coli; experiment: Antimicrobial activity against Escherichia coli DH10B harboring plasmid pBC SK(+) carrying wild type beta-lactamase KPC-2 by agar dilution method in presence of beta-lactamase inhibitor clavulanic acid; type: functional; conditions: K-12 DH10B; how it was run: as §1
[15] = test system: Escherichia coli; experiment: Antimicrobial activity against Escherichia coli DH10B harboring beta-lactamase KPC-2 T237R mutant by agar dilution method in presence of beta-lactamase inhibitor Sulbactam; type: functional; conditions: K-12 DH10B; how it was run: as §2
[16] = test system: Escherichia coli; experiment: Antimicrobial activity against Escherichia coli DH10B harboring beta-lactamase KPC-2 T237V mutant by agar dilution method in presence of beta-lactamase inhibitor Sulbactam; type: functional; conditions: K-12 DH10B; how it was run: as §1
[17] = test system: Escherichia coli; experiment: Antimicrobial activity against Escherichia coli DH10B harboring beta-lactamase KPC-2 T237C mutant by agar dilution method in presence of beta-lactamase inhibitor Sulbactam; type: functional; conditions: K-12 DH10B; how it was run: as §2
[18] = test system: Escherichia coli; experiment: Antimicrobial activity against Escherichia coli DH10B harboring beta-lactamase KPC-2 T237H mutant by agar dilution method in presence of beta-lactamase inhibitor clavulanic acid; type: functional; conditions: K-12 DH10B; how it was run: as §1
[19] = test system: Escherichia coli; experiment: Antimicrobial activity against Escherichia coli DH10B harboring beta-lactamase KPC-2 T237D mutant by agar dilution method in presence of beta-lactamase inhibitor clavulanic acid; type: functional; conditions: K-12 DH10B; how it was run: as §1
[20] = test system: Escherichia coli; experiment: Antimicrobial activity against Escherichia coli DH10B harboring beta-lactamase KPC-2 T237Q mutant by agar dilution method in presence of beta-lactamase inhibitor Sulbactam; type: functional; conditions: K-12 DH10B; how it was run: as §1
[21] = test system: Escherichia coli; experiment: Antimicrobial activity against Escherichia coli DH10B harboring beta-lactamase KPC-2 T237S mutant by agar dilution method in presence of beta-lactamase inhibitor clavulanic acid; type: functional; conditions: K-12 DH10B; how it was run: as §1
[22] = test system: Escherichia coli; experiment: Antimicrobial activity against Escherichia coli DH10B harboring plasmid […] by agar dilution method in presence of beta-lactamase inhibitor Sulbactam; type: functional; conditions: K-12 DH10B; how it was run: as §2
[23] = test system: Escherichia coli; experiment: Antimicrobial activity against Escherichia coli DH10B harboring beta-lactamase KPC-2 T237C mutant by agar dilution method in presence of beta-lactamase inhibitor Tazobactam; type: functional; conditions: K-12 DH10B
How it was run: (§3)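 LB agar dilution MICs by CLSI criteria, inoculated with a Steers replicator. […] Strains were E. coli DH10B with or without pBC SK(+) carrying wild-type blaKPC-2 or a position 237 variant.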

[24] = test system: Escherichia coli; experiment: Antimicrobial activity against Escherichia coli DH10B harboring beta-lactamase KPC-2 T237Y mutant by agar dilution method in presence of beta-lactamase inhibitor Tazobactam; type: functional; conditions: K-12 DH10B; how it was run: as §3
[25] = test system: Klebsiella pneumoniae; experiment: Ratio of Kcat/Km for Klebsiella pneumoniae 1534 beta-lactamase KPC-2 T237A mutant by spectrophotometric analysis
How it was run: (§4)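 Purified KPC-2 variant enzymes (periplasmic lysate from E. coli, preparative isoelectric focusing). Hydrolysis followed by diode-array spectrophotometry in 10 mM PBS, pH 7.4, room temperature. Enzyme at 10 nM with substrate in molar excess for pseudo-first-order conditions. Vmax and Km came from a nonlinear least-squares Michaelis-Menten fit.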

[26] = test system: Escherichia coli; experiment: Antimicrobial activity against Escherichia coli DH10B harboring beta-lactamase KPC-2 T237E mutant by agar dilution method in presence of beta-lactamase inhibitor Tazobactam; type: functional; conditions: K-12 DH10B; how it was run: as §3
[27] = test system: Klebsiella pneumoniae; experiment: Activity of Klebsiella pneumoniae 1534 beta-lactamase KPC-2 T237S mutant by spectrophotometric analysis; how it was run: as §4
[28] = test system: Escherichia coli; experiment: Antimicrobial activity against Escherichia coli DH10B harboring beta-lactamase KPC-2 T237A mutant by agar dilution method in presence of beta-lactamase inhibitor Tazobactam; type: functional; conditions: K-12 DH10B; how it was run: as §3
[29] = test system: Escherichia coli; experiment: Antimicrobial activity against Escherichia coli DH10B harboring plasmid pBC SK(+) carrying wild type beta-lactamase KPC-2 by agar dilution method in presence of beta-lactamase inhibitor Tazobactam; type: functional; conditions: K-12 DH10B; how it was run: as §3
[30] = test system: Escherichia coli; experiment: Antimicrobial activity against Escherichia coli DH10B harboring beta-lactamase KPC-2 T237F mutant by agar dilution method in presence of beta-lactamase inhibitor Tazobactam; type: functional; conditions: K-12 DH10B; how it was run: as §3
[31] = test system: Escherichia coli; experiment: Antimicrobial activity against Escherichia coli DH10B harboring beta-lactamase KPC-2 T237S mutant by agar dilution method in presence of beta-lactamase inhibitor Tazobactam; type: functional; conditions: K-12 DH10B; how it was run: as §3
[32] = test system: Escherichia coli; experiment: Antimicrobial activity against Escherichia coli DH10B harboring beta-lactamase KPC-2 T237P mutant by agar dilution method in presence of beta-lactamase inhibitor Tazobactam; type: functional; conditions: K-12 DH10B; how it was run: as §3
[33] = test system: Escherichia coli; experiment: Antimicrobial activity against Escherichia coli DH10B harboring beta-lactamase KPC-2 T237R mutant by agar dilution method in presence of beta-lactamase inhibitor Tazobactam; type: functional; conditions: K-12 DH10B; how it was run: as §3
[34] = test system: Escherichia coli; experiment: Antimicrobial activity against Escherichia coli DH10B harboring beta-lactamase KPC-2 T237V mutant by agar dilution method in presence of beta-lactamase inhibitor Tazobactam; type: functional; conditions: K-12 DH10B; how it was run: as §3
[35] = test system: Escherichia coli; experiment: Antimicrobial activity against Escherichia coli DH10B harboring beta-lactamase KPC-2 T237W mutant by agar dilution method in presence of beta-lactamase inhibitor Tazobactam; type: functional; conditions: K-12 DH10B; how it was run: as §3

SMILES: CC1(C)S[C@@H]2[C@H](NC(=O)[C@H](N)c3ccccc3)C(=O)N2[C@H]1C(=O)O [AMPICILLIN]
- MIC [1]: 8 µg/mL
- MIC [2]: 1 µg/mL
- MIC [3]: 128 µg/mL
- MIC [4]: 16 µg/mL
- MIC [5]: 8 µg/mL
- MIC [6]: 4 µg/mL
- MIC [7]: 1 µg/mL
- MIC [8]: 8 µg/mL
- MIC [9]: 8 µg/mL
- MIC [10]: 1 µg/mL
- MIC [11]: 8 µg/mL
- MIC [12]: 4 µg/mL
- MIC [13]: 512 µg/mL (≈ 1470 µM)
- MIC [14]: 4 µg/mL
- MIC [15]: 1 µg/mL
- MIC [16]: 32 µg/mL
- MIC [17]: 1 µg/mL
- MIC [18]: 4 µg/mL
- MIC [19]: 8 µg/mL
- MIC [20]: 64 µg/mL
- MIC [21]: 4 µg/mL
- MIC [22]: 1 µg/mL

SMILES: CCN1CCN(C(=O)N[C@@H](C(=O)N[C@@H]2C(=O)N3[C@@H]2SC(C)(C)[C@@H]3C(=O)O)c2ccccc2)C(=O)C1=O [PIPERACILLIN]
- MIC [23]: 0.5 µg/mL
- MIC [24]: 0.5 µg/mL
- kcat/Km [25]: 3.5 µM⁻¹ s⁻¹
- MIC [26]: 0.5 µg/mL
- Km [27]: 6 µM
- kcat [27]: 42 s⁻¹
- MIC [28]: 4 µg/mL
- MIC [29]: 8 µg/mL
- MIC [30]: 0.5 µg/mL
- MIC [31]: 8 µg/mL
- MIC [32]: 0.5 µg/mL
- MIC [33]: 0.5 µg/mL
- MIC [34]: 2 µg/mL
- MIC [35]: 1 µg/mL
